Results published in ChEMBL document CHEMBL2169772, “Discovery of (2S)-1-[4-(2-{6-amino-8-[(6-bromo-1,3-benzodioxol-5-yl)sulfanyl]-9H-purin-9-yl}ethyl)piperidin-1-yl]-2-hydroxypropan-1-one (MPC-3100), a purine-based Hsp90 inhibitor” (J Med Chem, 2012).
pIC50: −log10 of the molar value. In brackets after ≈: the same amount, converted by molar mass.

Legend:
NCI-N87 [1] = assay: Antitumor activity against human NCI-N87 cells xenografted in po dosed nude mouse assessed as tumor growth inhibition administered as qd for 22 days measured twice a week; assay type: functional, organism-based
Procedure, shortened: (§1)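 Female nude mice (Crl:NU-Fox1nu) implanted subcutaneously in the right flank with 5 million NCI-N87 cells. At median tumor volume of roughly >100 mm3, randomized to 5 cohorts of 10. Dosed orally once daily for 22 days with vehicle (40% w/w Captisol) or 50, 75, 125 or 200 mg/kg. Tumor size and body weight measured at least twice weekly.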

Heat shock protein HSP90 [2] = target: T1, Heat shock protein HSP90 (Homo sapiens, UniProt P07900+P08238); assay: Inhibition of human HSP90 in DU145 cells assessed as degradation of Akt incubated for 24 hrs by Western blot method; assay type: cell-based
Procedure, shortened: (§2)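 Cells exposed to a range of concentrations for 24 h. Lysates analyzed by Western blot with Her2-, Hsp70- and Akt-specific antibodies.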

Heat shock protein HSP90 [3] = target: T1, Heat shock protein HSP90; assay: Inhibition of human HSP90 in DU145 cells assessed as induction of HSP70 incubated for 24 hrs by Western blot method; assay type: cell-based; details: DU-145; procedure, shortened: as §2
Heat shock protein HSP90 [4] = target: T1, Heat shock protein HSP90; assay: Inhibition of human HSP90 in NCI-N87 cells assessed as degradation of Her2 incubated for 24 hrs by Western blot method; assay type: cell-based; procedure, shortened: as §2
Mus musculus [5] = assay: Toxicity in nude mouse xenografted with human NCI-N87 cells assessed as effect on body weight at 75 mg/kg, po qd for 22 days measured twice a week; assay type: organism-based; design: dose 75 mg/kg, route oral; details: in vivo, 528 h; procedure, shortened: as §1
Mus musculus [6] = assay: Toxicity in nude mouse xenografted with human NCI-N87 cells assessed as effect on body weight at 125 mg/kg, po qd for 22 days measured twice a week; assay type: organism-based; design: dose 125 mg/kg, route oral; details: in vivo, 528 h; procedure, shortened: as §1
Mus musculus [7] = assay: Toxicity in nude mouse xenografted with human NCI-N87 cells assessed as effect on body weight at 200 mg/kg, po qd for 22 days measured twice a week; assay type: organism-based; design: dose 200 mg/kg, route oral; details: in vivo, 528 h; procedure, shortened: as §1
NCI-N87 [8] = assay: Antitumor activity against human NCI-N87 cells xenografted in nude mouse assessed as tumor growth inhibition at 75 mg/kg, po qd for 22 days measured twice a week; assay type: functional; details: NCI-N87, 528 h, read-out: TGI; procedure, shortened: as §1
Heat shock protein HSP90 [9] = target: T1, Heat shock protein HSP90; assay: Inhibition of human HSP90 in HCT116 cells assessed as degradation of Akt incubated for 24 hrs by Western blot method; assay type: cell-based; procedure, shortened: as §2
[10] = Lipophilicity, log P of the compound; assay type: physicochemical; details: octanol/water
[11] = Solubility of compound in phosphate buffer at pH 7.4; assay type: physicochemical
OVCAR-8 = assay: Cytotoxicity against human OVCAR8 cells assessed as inhibition of tumor growth incubated for 72 hrs by luminometry; assay type: functional, cell-based; details: OVCAR-8, 72 h
Procedure, shortened: (§3)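 Cells seeded at 5000 per well in DMEM with 10% serum and left overnight. Compound added from DMSO dilutions (0.4% DMSO final) for 72 h. After 5 min at room temperature, ATPLite two-step lysis and substrate added, 5 min incubation, then luminescence read. Values are the mean of at least two experiments.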

A549 = assay: Cytotoxicity against human A549 cells assessed as inhibition of tumor growth incubated for 72 hrs by luminometry; assay type: functional, cell-based; details: A549, 72 h; procedure, shortened: as §3
LNCaP = assay: Cytotoxicity against human LNCAP cells assessed as inhibition of tumor growth incubated for 72 hrs by luminometry; assay type: functional, cell-based; procedure, shortened: as §3
Mus musculus [12] = assay: Inhibition of HSP90 in mouse liver assessed as induction of HSP70 mRNA expression at 100 mg/kg, po after 6 hrs relative to control; assay type: functional
[13] = Cmax in Swiss nude mouse at 100 mg/kg, po by LC-ESI-MS/MS method; assay type: ADME, organism-based; design: dose 100 mg/kg, route oral; details: in vivo
Procedure, shortened: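 Single oral gavage in mice, vehicle 40% Captisol in phosphate buffer. EDTA plasma from cardiac puncture. Acetonitrile precipitation with internal standard, then LC-ESI-MS/MS quantitation against a 10–10 000 ng/mL standard curve. Cmax and AUC by noncompartmental analysis.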

[14] = Oral bioavailability in Swiss nude mouse at 10 mg/kg by LC-ESI-MS/MS method; assay type: ADME, organism-based; details: in vivo
Procedure, shortened: (§4)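 Mice dosed by oral gavage, vehicle DMA/PEG300/EtOH/H2O (3/40/12/45, v/v/v/v). Blood drawn by cardiac puncture into EDTA plasma. Three or five animals per time point. Plasma precipitated with acetonitrile plus internal standard. Quantified by LC-ESI-MS/MS against a 10–10 000 ng/mL standard curve with QC samples. Noncompartmental analysis.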

[15] = Cmax in Swiss nude mouse at 10 mg/kg, po by LC-ESI-MS/MS method; assay type: ADME, organism-based; design: dose 10 mg/kg, route oral; details: in vivo; procedure, shortened: as §4
[16] = Half life in Swiss nude mouse at 2.5 mg/kg, iv by LC-ESI-MS/MS method; assay type: ADME, organism-based; design: dose 2.5 mg/kg, route intravenous; details: in vivo
Procedure, shortened: (§5)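 Intravenous dose in mice, vehicle DMA/PEG300/EtOH/H2O 3/40/12/45. Sampling at 5, 15, 30, 60, 120, 240, 480 and 720 min, three or five animals per time point. Cardiac-puncture EDTA plasma. Acetonitrile protein precipitation with internal standard, then LC-ESI-MS/MS (10–10 000 ng/mL curve). Parameters by noncompartmental fit.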

[17] = Volume of distribution in Swiss nude mouse at 2.5 mg/kg, iv by LC-ESI-MS/MS method; assay type: ADME, organism-based; design: dose 2.5 mg/kg, route intravenous; details: in vivo; procedure, shortened: as §5
[18] = Oral bioavailability in Swiss nude mouse at 100 mg/kg administered using captisol and phosphate buffer system formulation by LC-ESI-MS/MS method; details: in vivo
NCI-N87 [19] = assay: Antitumor activity against human NCI-N87 cells xenografted in nude mouse assessed as tumor regression at 200 mg/kg, po qd for 22 days measured twice a week; details: 528 h

- inhibition (Heat shock protein HSP90 [2]; DU-145): Dose-dependent effect
- IC50 (Heat shock protein HSP90 [2]; du-145): 100 nM
- inhibition (Heat shock protein HSP90 [3]): Dose-dependent effect
- IC50 (Heat shock protein HSP90 [4]): 100 nM
- inhibition (Heat shock protein HSP90 [4]): Dose-dependent effect
- inhibition (Heat shock protein HSP90 [9]; HCT-116): Dose-dependent effect
- IC50 (Heat shock protein HSP90 [9]; hct-116): 100 nM
- logP [10]: 3.32
- solubility [11]: 20 µM (≈ 11 µg/mL)
- Cmax [13]: 13100 ng/mL
- bioavailability [14]: 38%
- Cmax [15]: 2800 ng/mL
- half-life [16]: 1.4 h
- Vd [17]: 2.44 L/kg
- bioavailability [18]: > 50%
SMILES: C[C@H](O)C(=O)N1CCC(CCn2c(Sc3cc4c(cc3Br)OCO4)nc3c(N)ncnc32)CC1
- TGI (NCI-N87 [1]): Dose-dependent effect
- Activity (Mus musculus [5]): Non-toxic
- Activity (Mus musculus [6]): Non-toxic
- Activity (Mus musculus [7]): Non-toxic
- inhibition in vivo at 75 mg/kg (NCI-N87 [8]): 62%
- pIC50 (OVCAR-8): 6.31
- pIC50 (A549): 6.11
- pIC50 (LNCaP): 6.29
- fold change (FC) (Mus musculus [12]): 53
- tumor regression at 200 mg/kg (NCI-N87 [19]): 48%
